Source: the RNAGym collection of RNA variant scans (doi:10.1126/science.aae0568)
Fewer inactive variants are shown than the library holds.

B1: tRNA (parent)
chain: GUUCCGUUGGCGUAAUGGUAACGCGUCUCCCUCCUAAGGAGAAGACUGCGGGUUCGAGUCCCGUACGGAACG

Variants of: B1
Experiment: yeast fitness relative to wild type (ratio to wild type); higher = fitter; tRNA-Arg(CCU), competitive growth, 37 C, YPD
Procedure, shortened: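 Variants of the tRNA-Arg(CCU) gene, chemically synthesised with a 3% per-site mutation rate at 69 sites, were placed at the native genomic locus in Saccharomyces cerevisiae. The pooled strains were competed in YPD at 37°C for 24 hours in six parallel replicates. Gene amplicons from the start population and from each end population were read by 100-nucleotide paired-end sequencing. Darwinian fitness relative to wild type came from changes in genotype frequencies; genotypes needed ≥ 100 starting reads, and estimates < 0.5 were set to 0.5.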

**Q.** With GUUCCGUUGGCGUAAUGGUAACGCGUCUCCCCCCUAAGAUGAAGACUGCGGGUUCGAGUCCCCUACGGAACG [U32C G39A A40U G63C] as the variant, how does the yeast fitness read?
**A.** ≤ 0.5

**Q.** For GUUCCGUUGGCGUAAUGGUAACGCGUCUCCCCCCUAAGGAGAAGAGUGCGGGUUCGUGUCCCGUACGGAACG [U32C C46G A57U], which yeast fitness is on record?
**A.** 0.673

**Q.** Which yeast fitness does the source give for GUUCCGUUGGCGUAAUGGUAACGCGUCUCCCCCCUAAGGAGAAGACUGCGGGUUCGAGUCCCGUAUGGAACG [U32C C66U] here?
**A.** 0.966

**Q.** Which yeast fitness does the source give for GUUCCGUUGGCGUAAUGGUAACGCGUCUCCCCCGUAAGGAGCAGACUGCGGGUUCGAGUCCCGUACGGAACG [U32C C34G A42C] here?
**A.** ≤ 0.5

**Q.** With GUUCCGUUGGCGUAAUGGUAACGCGUCUCCCCCGUAAGGAGUAGACUGCGGGUUCGAGUCCCGUACGGAACG [U32C C34G A42U] as the variant, how does the yeast fitness read?
**A.** ≤ 0.5

**Q.** For GUUCCGUUGGCGUAAUGGUAACGCGUCUCCCCCCUAAGGAGAAGACUGCGGGUUCGAGUGCCGUUCGGAACG [U32C C60G A65U], which yeast fitness is on record?
**A.** ≤ 0.5

**Q.** For GUUCCGUUGGCGUAAUGGUAACGCGUCUCCCCCCUAAGGAGAAGACUGCGGGUUCGAGUGCCGUACGGUACG [U32C C60G A69U], which yeast fitness is on record?
**A.** ≤ 0.5

**Q.** With GUUCCGUUGGCGUAAUGGUAACGCGUCUCCCCCCUAAGGAGAAGACUGCGGGUUCGAGUCCCGUAUGCAACG [U32C C66U G68C] as the variant, how does the yeast fitness read?
**A.** 0.554

**Q.** With GUUCCGUUGGCGUAAUGGUAACGCGUCUCCCCCCUAACGAGAAGACUGCGGGUUCGAGUCCCGUACGGAACG [U32C G38C] as the variant, how does the yeast fitness read?
**A.** 0.742

**Q.** With GUUCCGUUGGCGUAAUGGUAACGCGUCUCCCCCCUAAGGAGAAGACUGCGGGUUUGCGUCCCGUACAGAACG [U32C C55U A57C G67A] as the variant, how does the yeast fitness read?
**A.** 0.638

**Q.** Which yeast fitness does the source give for GUUCCGUUGGCGUAAUGGUAACGCGUCUCCCCCCUAAGGAGAAGACUGCGGGUUGGAGUCCCGUACGGAACG [U32C C55G] here?
**A.** 0.629

**Q.** For GUUCCGUUGGCGUAAUGGUAACGCGUCUCCCCCCUAAGGACAAGACUGCGGGUUCGAUUCCCGUACGGAACG [U32C G41C G58U], which yeast fitness is on record?
**A.** 0.533

**Q.** For GUUCCGUUGGCGUAAUGGUAACGCGUCUCCCCCCUAAGGAGAAGACUGCGGGUUCGAGUCCCGUACGCAACG [U32C G68C], which yeast fitness is on record?
**A.** 0.808

**Q.** For GUUCCGUUGGCGUAAUGGUAACGCGUCUCCCCCCUAAGCAGAAGACUGCGGGUUUGAGUCCCGUACGGAACG [U32C G39C C55U], which yeast fitness is on record?
**A.** ≤ 0.5

**Q.** With GUUCCGUUGGCGUAAUGGUAACGCGUCUCCCCCCUAAGGAGAAGACCGCGGGUUCGAGUCCCGUACGGAACG [U32C U47C] as the variant, how does the yeast fitness read?
**A.** 0.974

**Q.** For GUUCCGUUGGCGUAAUGGUAACGCGUCUCCCCCCUAAGGAGAAAACUGCGGGUUCGAGUCCCGUACGGUACG [U32C G44A A69U], which yeast fitness is on record?
**A.** 1.05

**Q.** Which yeast fitness does the source give for GUUCCGUUGGCGUAAUGGUAACGCGUCUCCCCCCUAAGGAGAAGACUGUGGGUUCGCGUCCCGUACGGAACG [U32C C49U A57C] here?
**A.** 0.654

**Q.** With GUUCCGUUGGCGUAAUGGUAACGCGUCUCCCCCCUAAGGAGAAGACUGCGGGUUCGAGUCCUGUACGGAACG [U32C C62U] as the variant, how does the yeast fitness read?
**A.** 1.02

**Q.** For GUUCCGUUGGCGUAAUGGUAACGCGUCUCCCCCCUAAGGAGAAGACUGCGGGUUCGAGUCCGGUACGGAACG [U32C C62G], which yeast fitness is on record?
**A.** 0.796

**Q.** For GUUCCGUUGGCGUAAUGGUAACGCGUCUCCCCCCUAAGGAGAAGACUGCGGGUUCGAGUCCAGUACGGAACG [U32C C62A], which yeast fitness is on record?
**A.** 0.727

**Q.** Which yeast fitness does the source give for GUUCCGUUGGCGUAAUGGUAACGCGUCUCCCCCCUAAGGAGAAGACUGCGGGUUCGAGUCCCGUUCGGAACG [U32C A65U] here?
**A.** 0.957

**Q.** With GUUCCGUUGGCGUAAUGGUAACGCGUCUCCCCCCUAAGGAGAAGACUGCGGGUUCGAGUCCCGUGCGGAACG [U32C A65G] as the variant, how does the yeast fitness read?
**A.** 0.936

**Q.** For GUUCCGUUGGCGUAAUGGUAACGCGUCUCCCCCCUAAGGAGAAGACUGCGGGUUCGAGUCCCGUCCGGAACG [U32C A65C], which yeast fitness is on record?
**A.** 1.03

**Q.** For GUUCCGUUGGCGUAAUGGUAACGCGUCUCCCCCCUAAGGAGAAGACUGCGGGUUCGAGUCCCGUUCGUAACG [U32C A65U G68U], which yeast fitness is on record?
**A.** 0.622

**Q.** Which yeast fitness does the source give for GUUCCGUUGGCGUAAUGGUAACGCGUCUCCCCCCUAAGGAGAAGACUGCGGGUUCGAGUCCCGUACAGAACG [U32C G67A] here?
**A.** 0.855

**Q.** For GUUCCGUUGGCGUAAUGGUAACGCGUCUCCCCCCUAAGGAGAAGACUGCGGGUUCGAGUCCCGUACUGAACG [U32C G67U], which yeast fitness is on record?
**A.** 0.861

**Q.** For GUUCCGUUGGCGUAAUGGUAACGCGUCUCCCCCGUAAGGACAAGACUGCGGGUUCGAGUCCCGUACGGAACG [U32C C34G G41C], which yeast fitness is on record?
**A.** ≤ 0.5

**Q.** Which yeast fitness does the source give for GUUCCGUUGGCGUAAUGGUAACGCGUCUCCCCCCUAAGGAGAAGAUUGCGCGUUCGAGUCCUGUACGGAACG [U32C C46U G51C C62U] here?
**A.** ≤ 0.5

**Q.** For GUUCCGUUGGCGUAAUGGUAACGCGUCUCCCCCAUAAGGAGAAGACUGCGGGUUCGAGUCCAGUACGGAACG [U32C C34A C62A], which yeast fitness is on record?
**A.** 0.591

**Q.** For GUUCCGUUGGCGUAAUGGUAACGCGUCUCCCCCCUAAGGAGAAGACUGCGGGUUCGCGUCCCGUACGGAACG [U32C A57C], which yeast fitness is on record?
**A.** 0.659

**Q.** Which yeast fitness does the source give for GUUCCGUUGGCGUAAUGGUAACGCGUCUCCCCCCUAAGGAGAAGACUGCGGGUUCGUGUCCCGUACGGAACG [U32C A57U] here?
**A.** 0.813

**Q.** For GUUCCGUUGGCGUAAUGGUAACGCGUCUCCCCCCUAAGGAGAAGACUGCGGGUUCGAGUCCCAUACGGAACG [U32C G63A], which yeast fitness is on record?
**A.** 0.832

**Q.** Which yeast fitness does the source give for GUUCCGUUGGCGUAAUGGUAACGCGUCUCCCCCCUAAGGAGAAGACUGCGGGUACGAGUCCCGUGCGGAACG [U32C U54A A65G] here?
**A.** ≤ 0.5

**Q.** For GUUCCGUUGGCGUAAUGGUAACGCGUCUCCCCCCUAAGGAGAAGACUGCGGGUUCGAGUCCCGUACUGCACG [U32C G67U A69C], which yeast fitness is on record?
**A.** ≤ 0.5

**Q.** For GUUCCGUUGGCGUAAUGGUAACGCGUCUCCCCCCUAAGGAGAAAACUGCGGGUUCGAGUCGCGUACGGAACG [U32C G44A C61G], which yeast fitness is on record?
**A.** ≤ 0.5

**Q.** With GUUCCGUUGGCGUAAUGGUAACGCGUCUCCCCCAUAAGGCGAAGACUGCGGGUCCGAGUCCCGUAUGGAACG [U32C C34A A40C U54C C66U] as the variant, how does the yeast fitness read?
**A.** 0.534

**Q.** For GUUCCGUUGGCGUAAUGGUAACGCGUCUCCCCCCUAAGGACAAGACUGCAGGUUCGAGUCGCGUACGGAACG [U32C G41C G50A C61G], which yeast fitness is on record?
**A.** 0.565
